Reference: ChEMBL document CHEMBL1149611, “Anti-malarial activity of N6-modified purine analogues” (Bioorg Med Chem, 2007)

Assays:
[1] = test system: Plasmodium falciparum; assay: Antimalarial activity against chloroquine,pyrimethamine-resistant Plasmodium falciparum K1 after 24 hrs; assay type: functional, organism-based; settings: K1, 24 h
How it was run: (§1)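 [³H]hypoxanthine incorporation assay. Compounds dissolved in DMSO and serially diluted in assay medium, final DMSO ≤0.01%. P. falciparum culture at 0.5% parasitaemia (65-75% ring stage), 2.5% haematocrit. Incubated 24 h at 37 °C in 5% CO₂, then [³H]hypoxanthine (0.1 µCi/well) added for a further 24 h. Incorporated radioactivity counted by scintillation. IC50 obtained by curve fitting. Chloroquine diphosphate used as standard.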

[2] = test system: Plasmodium falciparum; assay: Antimalarial activity against drug-sensitive Plasmodium falciparum 3D7 after 24 hrs; assay type: functional, organism-based; settings: 3D7, 24 h; how it was run: as §1
[3] = test system: Plasmodium falciparum; assay: Antimalarial activity against chloroquine, pyrimethamine and cycloguanil-resistant Plasmodium falciparum VS1 after 24 hrs; assay type: functional, organism-based; settings: VS1, 24 h; how it was run: as §1
[4] = Selectivity index, ratio of CC50 for human KB cells to IC50 for Plasmodium falciparum 3D7; assay type: functional
[5] = Selectivity index, ratio of CC50 for human KB cells to IC50 for Plasmodium falciparum K1; assay type: functional
[6] = Selectivity index, ratio of CC50 for human KB cells to IC50 for Plasmodium falciparum VS1; assay type: functional
[7] = test system: KB; assay: Cytotoxicity against human KB cells; assay type: functional
[8] = test system: Plasmodium berghei; assay: Antiparasitemia activity against Plasmodium berghei infected mice (Mus musculus) at 30 mg/kg subcutaneous dose for 4 days; assay type: functional
How it was run: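 Male CD-1 outbred mice (20 g), infected intravenously with 2×10^6 P. berghei AS parasitized red cells, received subcutaneous 0.2 mL doses in 10% DMSO/0.05% Tween 80 in water at 2 h (day 0) and on days 1, 2, 3 and 4. Day-5 Giemsa blood smears were counted microscopically, and mean group parasitaemia was expressed as % inhibition versus untreated mice.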

[9] = test system: Plasmodium berghei; assay: Antiparasitemia activity against Plasmodium berghei infected mice (Mus musculus) at 30 mg/kg peroral dose for 4 days; assay type: functional; settings: route oral
How it was run: (§2)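 Peters' suppressive test: 20 g male CD-1 mice were infected iv with 2×10^6 P. berghei AS-parasitized erythrocytes. Compound was dosed orally, 0.2 mL, in standard suspending formula (0.5% Na carboxymethylcellulose, 0.5% benzyl alcohol, 0.4% Tween 80, 0.9% NaCl) at 2 h and on days 1–4 post-infection. Parasitaemia was read microscopically from Giemsa films on day 5 as % inhibition relative to the untreated group's arithmetic mean.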

[10] = test system: Plasmodium berghei; assay: Antiparasitemia activity against Plasmodium berghei infected mice (Mus musculus) at 100 mg/kg intravenous dose for 4 days; assay type: functional
How it was run: (§3)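 CD-1 outbred male mice (20 g) were infected intravenously with 2×10^6 P. berghei AS parasitized red cells. Drug in 5% dextrose was given iv, 0.2 mL, at 2 h (day 0) and on days 1, 2, 3 and 4 post-infection. Day-5 Giemsa-stained blood films were counted, and results were expressed as % inhibition of mean group parasitaemia versus the untreated group.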

[11] = test system: Plasmodium berghei; assay: Antiparasitemia activity against Plasmodium berghei infected mice (Mus musculus) at 100 mg/kg peroral dose for 4 days; assay type: functional; settings: route oral; how it was run: as §2
[12] = test system: Plasmodium berghei; assay: Antiparasitemia activity against Plasmodium berghei infected mice (Mus musculus) at 10 mg/kg intravenous dose for 4 days; assay type: functional; how it was run: as §3

| Structure (SMILES) | IC50 [1] | IC50 [2] | IC50 [3] | Ratio CC50/IC50 [4] | Ratio CC50/IC50 [5] | Ratio CC50/IC50 [6] | CC50 [7] | Activity [8] | Activity [9] | Activity [10] | Activity [11] | Activity [12] |
| --- | --- | --- | --- | --- | --- | --- | --- | --- | --- | --- | --- | --- |
| CN(N)c1ncnc2[nH]cnc12 | 478 µM | 508 µM | 419 µM |  |  |  |  |  |  |  |  |  |
| CON(C)c1ncnc2[nH]cnc12 | > 613 µM | > 613 µM | > 613 µM |  |  |  |  |  |  |  |  |  |
| CON(C)c1ncnc2c1ncn2[C@@H]1O[C@H](CO)[C@@H](O)[C@H]1O | 12.5 µM | 21.8 µM | 25.2 µM | <1 | 1.2 | <1 | 15.3 µM |  |  |  |  |  |
| OC[C@H]1O[C@@H](n2cnc3/c(=N\O)[nH]cnc32)[C@H](O)[C@@H]1O | 6.9 µM | 11.6 µM | 8.56 µM | 3.8 | 6.4 | 5.2 | 44.3 µM |  |  |  |  |  |
| Nc1nc2c(ncn2[C@@H]2O[C@H](CO)[C@@H](O)[C@H]2O)/c(=N\O)[nH]1 | 10.8 µM | 16 µM | 13.3 µM | 17.5 | 25.9 | 21.1 | 281 µM |  |  |  |  |  |
| NNc1ncnc2c1ncn2[C@@H]1O[C@H](CO)[C@@H](O)[C@H]1O | 7.48 µM | 13.3 µM | 7.92 µM | <1 | <1 | <1 | 2.26 µM |  |  |  |  |  |
| CO/N=c1/[nH]cnc2c1ncn2[C@@H]1O[C@H](CO)[C@@H](O)[C@H]1O | 20.6 µM | 11.4 µM | 9.87 µM | <1 | <1 | <1 | 6.16 µM |  |  |  |  |  |
| CO/N=c1/[nH]c(N)nc2c1ncn2[C@@H]1O[C@H](CO)[C@@H](O)[C@H]1O | 184 µM | 232 µM | 225 µM | 3.4 | 4.3 | 3.5 | 784 µM |  |  |  |  |  |
| Nc1nc2c(ncn2[C@@H]2O[C@H](CO)[C@@H](O)[C@H]2O)/c(=N\OCc2ccccc2)[nH]1 |  | 183 µM | 126 µM |  |  |  |  |  |  |  |  |  |
| c1ccc(CO/N=c2/[nH]cnc3[nH]cnc23)cc1 |  | 400 µM | 352 µM |  |  |  |  |  |  |  |  |  |
| NNc1nc(N)nc2[nH]cnc12 | 109 µM | 189 µM | 89.3 µM | 5.3 | 9.2 | 11.2 | 1000 µM |  |  |  |  |  |
| CO/N=c1/[nH]cnc2[nH]cnc12 | 354 µM | 98.9 µM | > 606 µM | 12.7 | 3.6 | 2.1 | 1260 µM |  |  |  |  |  |
| C=CCO/N=c1/[nH]cnc2c1ncn2[C@@H]1O[C@H](CO)[C@@H](O)[C@H]1O |  | 3.31 µM | 34 µM |  |  |  |  |  |  |  |  |  |
| OC[C@H]1O[C@@H](n2cnc3/c(=N\OCc4ccccc4)[nH]cnc32)[C@H](O)[C@@H]1O |  | 13.2 µM | 14.2 µM | 67.6 |  | 62.6 | 889 µM |  |  |  |  |  |
| CON(C)c1nc(N)nc2c1ncn2[C@@H]1O[C@H](CO)[C@@H](O)[C@H]1O | > 306 µM | > 306 µM | > 306 µM |  |  |  |  |  |  |  |  |  |
| ONc1ncnc2[nH]cnc12 | 10.2 µM | 7.48 µM | 5.57 µM | 199 | 146 | 267 | 1490 µM | 1.8% | 3.9% |  |  |  |
| c1ccc(NNc2ncnc3[nH]cnc23)cc1 |  | 19.3 µM | 19.8 µM | 8.64 |  | 8.43 | 167 µM |  |  |  |  |  |
| NNc1ncnc2[nH]cnc12 | 22.1 µM | 23.1 µM | 18.8 µM | 2.1 | 2.2 | 2.6 | 49.3 µM |  |  |  |  |  |
| CN(N)c1nc(N)nc2[nH]cnc12 | > 558 µM | > 558 µM | > 558 µM |  |  |  |  |  |  |  |  |  |
| Nc1nc2[nH]cnc2/c(=N\O)[nH]1 | 9.03 µM | 27.8 µM | 16.8 µM | 1.6 | 5 | 2.7 | 45 µM |  |  |  |  |  |
| CO/N=c1/[nH]c(N)nc2[nH]cnc12 | 435 µM | 428 µM | > 555 µM |  |  |  |  |  |  |  |  |  |
| CN(N)c1ncnc2c1ncn2[C@@H]1O[C@H](CO)[C@@H](O)[C@H]1O | 35.4 µM | 72.7 µM | 22.5 µM | 1.4 | 2.9 | 4.5 | 101 µM |  |  |  |  |  |
| NNc1nc(N)nc2c1ncn2[C@@H]1O[C@H](CO)[C@@H](O)[C@H]1O | 10 µM | 10.2 µM | 12.2 µM | 134 | 136 | 112 | 1360 µM | 14% | 22.3% | 43.9% | 26.8% |  |
| CN(N)c1nc(N)nc2c1ncn2[C@@H]1O[C@H](CO)[C@@H](O)[C@H]1O | 3.6 µM | 2.27 µM | 0.29 µM | 533 | 410 | 5008 | 1480 µM | 28.3% | 12.3% | 14% | 4.8% |  |
| OC[C@H]1O[C@@H](n2cnc3c(NNc4ccccc4)ncnc32)[C@H](O)[C@@H]1O |  | 14.2 µM | 11 µM | 7.68 |  | 9.9 | 109 µM |  |  |  |  |  |
| CCN(CC)CCCC(C)Nc1ccnc2cc(Cl)ccc12 (centres undefined) [CHLOROQUINE] |  |  |  |  |  |  | 187 µM |  |  |  |  | 100% |
| COc1cc([C@@H]2c3cc4c(cc3[C@H](O)[C@H]3COC(=O)[C@H]23)OCO4)cc(OC)c1OC [PODOFILOX] |  |  |  |  |  |  | 0.048 µM |  |  |  |  |  |
| CCc1nc(N)nc(N)c1-c1ccc(Cl)cc1 [PYRIMETHAMINE] |  |  |  |  |  |  |  | 100% | 100% |  |  |  |
